In ChEMBL document CHEMBL1125389, “Synthesis and use of 3-amino-4-phenyl-2-piperidones and 4-amino-2-benzazepin-3-ones as conformationally restricted phenylalanine isosteres in renin inhibitors” (J Med Chem, 1992):

Target: T1, Renin (Homo sapiens, UniProt P00797)
T1 sequence (P00797 whole entry): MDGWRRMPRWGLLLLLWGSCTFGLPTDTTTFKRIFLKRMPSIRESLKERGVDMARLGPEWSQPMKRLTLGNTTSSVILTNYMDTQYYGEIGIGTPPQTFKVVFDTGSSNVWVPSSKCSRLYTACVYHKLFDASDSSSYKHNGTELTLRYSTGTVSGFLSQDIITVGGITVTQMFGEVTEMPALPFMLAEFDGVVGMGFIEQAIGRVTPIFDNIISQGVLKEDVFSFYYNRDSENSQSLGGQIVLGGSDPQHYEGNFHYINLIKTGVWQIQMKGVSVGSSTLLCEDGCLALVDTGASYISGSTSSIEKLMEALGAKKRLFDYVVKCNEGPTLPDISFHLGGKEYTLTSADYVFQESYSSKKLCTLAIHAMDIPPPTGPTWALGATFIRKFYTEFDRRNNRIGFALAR
Experiment: Compound was evaluated for the inhibition of human plasma renin at pH 7.4
Assay type: cell-free
Summary of the method: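 Human plasma renin activity measured by radioimmunoassay of generated angiotensin I, run in phosphate buffer at pH 7.4 and 37 °C. IC50 is the mean of three determinations.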

## CCCCNC(=O)[C@@H](C[C@H](O)[C@H](CC1CCCCC1)NC(=O)[C@H](CCCC)N1Cc2ccccc2C[C@H](N2C(=O)c3ccccc3C2=O)C1=O)C(C)C
  IC50: > 20000 nM

## CCCCNC(=O)[C@@H](C[C@H](O)[C@H](CC1CCCCC1)NC(=O)[C@H](CCCC)NC(=O)C(Cc1ccccc1)NC(C)=O)C(C)C (stereo not given in full)
  IC50: 0.84 nM

## CCCCNC(=O)[C@@H](C[C@H](O)[C@H](CC1CCCCC1)NC(=O)[C@H](CCCC)NC(=O)C(Cc1ccccc1)NC(=O)OC(C)(C)C)C(C)C (stereo not given in full)
  IC50: 2.1 nM

## CCCCNC(=O)[C@@H](C[C@H](O)[C@H](CC1CCCCC1)NC(=O)[C@H](CCCC)N1CC[C@@H](c2ccccc2)[C@H](NC(=O)OC(C)(C)C)C1=O)C(C)C
  IC50: 5910 nM

## CCCCNC(=O)[C@@H](C[C@H](O)[C@H](CC1CCCCC1)NC(=O)[C@H](CCCC)N1Cc2ccccc2C[C@H](NC(=O)OC(C)(C)C)C1=O)C(C)C
  IC50: 1730 nM

## CCCCNC(=O)[C@@H](C[C@H](O)[C@H](CC1CCCCC1)NC(=O)[C@H](CCCC)N1Cc2ccccc2C[C@H](N)C1=O)C(C)C
  IC50: 2040 nM

## CCCCNC(=O)[C@@H](C[C@H](O)[C@H](CC1CCCCC1)NC(=O)[C@H](CCCC)NC(=O)C(Cc1ccccc1)N1C(=O)c2ccccc2C1=O)C(C)C (stereo not given in full)
  IC50: 87 nM

## CCCCNC(=O)[C@@H](C[C@H](O)[C@H](CC1CCCCC1)NC(=O)[C@H](CCCC)N1CC[C@H](c2ccccc2)[C@H](NC(=O)OC(C)(C)C)C1=O)C(C)C
  IC50: 134 nM

## CCCCNC(=O)[C@@H](C[C@H](O)[C@H](CC1CCCCC1)NC(=O)[C@H](CCCC)N1CC[C@H](c2ccccc2)[C@H](NC(C)=O)C1=O)C(C)C
  IC50: 21 nM

## CCCCNC(=O)[C@@H](C[C@H](O)[C@H](CC1CCCCC1)NC(=O)[C@H](CCCC)N1Cc2ccccc2C[C@H](NC(C)=O)C1=O)C(C)C
  IC50: 210 nM
